The subject of experiment [1] is AR-FL mRNA. Description: QuantiGene assay for AR-FL mRNA expression in 22Rv1 cells. It is filed as cell-based. The following applies: Homo sapiens, 22Rv1, 6 h, read-out: IC50 for AR-FL transcript suppression.
Experiment [2] concerns AR-V7 mRNA. The experiment in a line: QuantiGene assay for AR-V7 mRNA expression in 22Rv1 cells. It is filed as cell-based. The following applies: Homo sapiens, 22Rv1, 6 h, read-out: IC50 for AR-V7 transcript suppression.
In experiment [3] the target is T1, NONO C145 (Homo sapiens, UniProt Q15233).
T1 sequence (Q15233 1-471): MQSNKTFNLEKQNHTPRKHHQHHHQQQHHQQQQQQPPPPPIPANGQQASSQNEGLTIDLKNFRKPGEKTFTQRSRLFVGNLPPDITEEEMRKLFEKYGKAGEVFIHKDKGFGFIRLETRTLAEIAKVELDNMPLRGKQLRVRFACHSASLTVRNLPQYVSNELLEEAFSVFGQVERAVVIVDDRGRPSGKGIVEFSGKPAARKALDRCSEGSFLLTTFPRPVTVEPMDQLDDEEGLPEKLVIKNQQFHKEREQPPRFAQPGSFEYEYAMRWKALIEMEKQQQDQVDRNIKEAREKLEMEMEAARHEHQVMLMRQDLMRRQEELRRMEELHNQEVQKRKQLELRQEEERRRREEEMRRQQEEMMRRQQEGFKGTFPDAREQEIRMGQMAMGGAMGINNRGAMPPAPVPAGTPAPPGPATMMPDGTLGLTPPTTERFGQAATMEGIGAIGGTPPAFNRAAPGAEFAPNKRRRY
The format is binding. Put shortly:
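HEK293T cells were seeded at 5 × 10^5 overnight and PEI-transfected with FLAG-tagged WT or C145S NONO, or empty vector, for 48 h. Cells were then given test compound or 0.1% DMSO in situ for 2 h, followed by a cysteine-reactive alkyne probe (20 μM, 1 h, 37 °C). Lysates (2 mg ml–1) were click-conjugated to rhodamine/TAMRA-azide and run on SDS-PAGE. The FLAG-NONO band was quantified by in-gel fluorescence. Four independent experiments gave the IC50.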

Experiment [4] has as its target T1, NONO C145. Description: Cysteine-directed MS-ABPP, engagement of NONO C145 in 22Rv1 cells. It is filed as binding. The following applies: 1 h. Put shortly: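 22Rv1 cells were seeded at 2 × 10^6 per 10-cm plate and grown for 48 h. They were treated in situ with 20 μM test compound or DMSO for 1 h, then analysed by cysteine-directed MS-ABPP. Engagement was taken from the DMSO versus compound reactivity ratio, capped at 10 and 0.1. Values are means of three independent experiments, counting cysteines quantified in at least two.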

In experiment [5] the target is T2, NONO (Homo sapiens, UniProt Q15233).
T2 sequence (Q15233 1-471): T1 sequence (Q15233 1-471)
The experiment in a line: Immunofluorescence of NONO nuclear foci in 22Rv1 cells. The format is cell-based. The following applies: 20 μM, 1 h to 24 h.

Experiment [6] concerns 22Rv1 cells. The experiment in a line: RNA-seq of sgControl 22Rv1 cells. It is filed as cell-based, human. The following applies: 20 μM, 4 h, log2 (fold change) < −0.5, Padj < 0.01, versus (S)-SKBG-1 or DMSO.
Experiment [7] relates to 22Rv1 cells. The experiment in a line: Cell growth inhibition assay. The following applies: 22Rv1, 6 d, versus (S)-SKBG-1. The format is cell-based, human. The essentials:
(§1)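 Cells were seeded at 5,000 per well for 16 h. They were then given 0.1% DMSO or test compound in 0.1% DMSO (threefold dilutions from 50 μM, eight concentrations) until DMSO controls were confluent: 6 d for 22Rv1, 5 d for MCF7, 4 d for HeLa and HT1080. CellTiterGlo was added for 30 min at room temperature and luminescence read. Signals were normalized to DMSO, with four replicate wells per concentration. EC50 came from a four-parameter variable-slope fit.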

Experiment [8] relates to MCF7 cells. Description: Cell growth inhibition assay. It is filed as cell-based, human. The note with it: MCF7, 5 days, versus (S)-SKBG-1. Put shortly:
as §1

In experiment [9] the test system is HeLa cells. Description: Cell growth inhibition assay. The format is cell-based, human. The note with it: 4 days, versus (S)-SKBG-1. The essentials:
as §1

For experiment [10], the system named is HT1080 cells. Description: Cell growth inhibition assay. The note with it: HT1080, 4 days, versus (S)-SKBG-1. The format is cell-based, human. Put shortly:
as §1

We go through 2 compounds from article PMC10337234 (Nature chemical biology, 2023).

As for `COc1ccc(CNC(=O)[C@H]2CN(C(=O)CCl)CCN2S(=O)(=O)c2ccc(OC)cc2)cc1` [(R)-SKBG-1], the IC50 (usually the concentration that inhibits the measured activity by half) in experiment [1] is 2.7 to 5.5 µM; in [2], 2.7 to 5.5 µM; in [3], 5.7 µM. For the same compound, the inhibition at 20 µM in experiment [4] (read-out: engagement of NONO C145) was more than 50%. Moreover, the “formation of subnuclear foci of NONO” value in experiment [5] is reported as “induced the formation of large subnuclear foci of NONO”. Also, in experiment [6], the “number of transcripts substantially and significantly decreased” value was ~ 1,000 transcripts. The cell growth effect entry in experiment [7], in experiment [8], in [9] and in experiment [10] was “stereoselective cell growth impairment” in each case.
As to `COc1ccc(CNC(=O)[C@@H]2CN(C(=O)CCl)CCN2S(=O)(=O)c2ccc(OC)cc2)cc1` [(S)-SKBG-1], in experiment [4] (22Rv1 cells, 20 μM), the “engagement of NONO C145” value was “not by the inactive controls”.
